Measurements taken from paper PMC6939458 (Cancer cell, 2019).
“And” between values parts separate entries of the source, which are not always exact repeats. Equal entries are not always repeated.

Experiments:
[1] = Maximum tolerated dose / acute toxicity in mice; type: in vivo; conditions: 361-treated mice
[2] = test system: MYC; assay: Western blot of MYC protein level, stability and phosphorylation in cells; type: cell-based, human
Summary of the method: (§1)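 PC3 cells, or PC3 stably expressing Flag-MYC, Flag-MYCT58A or Flag-MYCS62A (lentiviral, 1.5 μg/ml puromycin selection), were used. For stability, cells were pretreated 3 hr with compound or DMSO, then given cycloheximide and harvested at time points. MYC, pT58, pS62, GSK3β and pGSK3β S9 were detected by western blot over a time course. Band intensities were densitometrically quantified.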

[3] = target: MYC (Homo sapiens, UniProt P01106, T73A); assay: as above; type: cell-based; conditions: 6 μM, PC3 cells expressing Flag-MYCT58A
Summary of the method: as §1

[4] = test system: pheochromocytoma PC12 cells; assay: Cell viability, PC12 cells; type: cell-based; conditions: PC12, does not require MYC/MAX dimer for proliferation
Summary of the method: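 PC12 cells were grown in F-12K with 2% heat-inactivated FBS and 12.5% horse serum. They were seeded at 1000 to 5000 cells per well in 96-well plates and treated for 2 to 7 days. Read-out was viable-cell count or MTS absorbance at 490 nm.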

[5] = test system: MYC-dependent cancer cells; assay: Cell viability, MYC-dependent cancer cells; type: cell-based; conditions: MycCaP, LNCaP, PC3, MV4–11, HL-60, P493–6, SK-N-B2; 5 days
Summary of the method: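 Cells were seeded at 1000 to 5000 per well in 96-well plates, depending on cell type. Viable cells were counted, or MTS absorbance was read at 490 nm, 2 to 7 days after treatment. MycCaP, PC3, LNCaP and P493–6 were grown in RPMI1640, SK-N-BE(2) in F12 and MV411 in IMDM, each with 10% heat-inactivated FBS and 1% penicillin-streptomycin.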

[6] = test system: MYC transcriptional activity (E-box-luciferase); assay: E-box luciferase reporter assay in vitro; type: cell-based
Summary of the method: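 MycCaP cells stably carrying either MYC E-box-luciferase reporter or control mCherry-P2A-luciferase vector plated 10000 cells/well. Serial dilution of test compound added the next day; luminescence read by Steady-Glo after 4 hr treatment.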

[7] = target: GSK3β-mediated MYC pT58 (Homo sapiens, UniProt P01106); assay: In vitro kinase assay; type: biochemical; conditions: 6 μM
Summary of the method: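 Phosphorylation reactions were run in kinase buffer (25 mM Tris-HCl pH 7.5, 5 mM β-glycerophosphate, 2 mM DTT, 0.1 mM sodium vanadate, 10 mM MgCl₂) at room temperature for 2 hr in total.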

[8] = target: MYC/MAX interaction (Homo sapiens, UniProt P01106); assay: Co-immunoprecipitation and proximity ligation assay in PC3 cells; type: cell-based; conditions: 6 μM
Summary of the method: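 For PLA, PC3 or PC3 T58A cells were grown in chamber slides and treated for 1 to 2 hr, then fixed in 4% PFA and permeabilised with 0.5% Triton-X. PLA signals per cell were counted by image analysis. For co-IP, cells were lysed in 20 mM Tris-HCl pH 8.0, 100 mM NaCl, 1 mM EDTA and 0.5% NP-40. Pellets were enzymatically sheared for 90 min at 4 °C and precipitates were analysed by western blot.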

[9] = Pharmacokinetics of 361 in C57BL/6 mice; type: in vivo; conditions: male, C57BL/6, mouse, plasma, 50 mg/kg
[10] = target: MYC (Homo sapiens, UniProt P01106); assay: Cellular thermal shift assay; type: cell-based
Summary of the method: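 PC3 cells (70–80% confluent; also PC3 stably expressing Flag-MYCT58A, puromycin 1.5 μg/ml selected) treated with test compound or DMSO for 30 min. Cells washed, resuspended in PBS with protease/phosphatase inhibitors plus the same compound dose, split into 7–10 aliquots (~1 million cells each), heated 2 min at graded temperatures, then 3 min room temperature. Lysates boiled 5 min at 90 °C; MYC quantified by Western blot densitometry to build melt curves.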

[11] = test system: Rat1 fibroblasts (HO15.19, TGR.1); assay: Cell viability, Rat1 fibroblasts; type: cell-based, rat; conditions: HO15.19 vs TGR.1
Summary of the method: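 Myc-knockout HO15.19 and wild-type TGR.1 Rat-1 fibroblasts were kept in DMEM with 10% calf serum. They were seeded in 48-well plates at 1000 per well (HO15.19) or 3000 per well (TGR.1). After 2 to 7 days of treatment, viable cells were counted or MTS absorbance was read at 490 nm.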

[12] = target: MYC353–439 (Homo sapiens, UniProt P01106); assay: Fluorescence polarization competition assay against 10074-G5; type: binding
[13] = target: MYC/MAX/DNA complex (Homo sapiens, UniProt P01106); assay: EMSA, MYC/MAX/DNA complex formation; type: biochemical
[14] = test system: phosphatase inhibition screening panel; assay: Phosphatase inhibition screening panel; type: biochemical; conditions: 10-dose 3-fold serial dilutions starting at 100 μM
Summary of the method: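 Run in 10-dose IC₅₀ mode, each compound tested singly, with a PTP1B inhibitor as control compound.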

[15] = test system: 468 kinases, including GSK3β; assay: KINOMEscan kinome screen; type: binding; conditions: 6 μM
[16] = test system: MYC target gene expression; assay: RNA-seq and RT-qPCR gene expression; type: cell-based, human
Summary of the method: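 MYCT58A cells were PC3 transduced with Flag-MYCT58A lentivirus and selected with 1.5 μg/ml puromycin. RT-qPCR used human MYC and 18S rRNA primers. For RNA-seq, PC3 cells were treated for 24 hr in triplicate and RNA was extracted after a PBS wash.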

Sequence of MYC (Homo sapiens, UniProt P01106) (P01106 16-454): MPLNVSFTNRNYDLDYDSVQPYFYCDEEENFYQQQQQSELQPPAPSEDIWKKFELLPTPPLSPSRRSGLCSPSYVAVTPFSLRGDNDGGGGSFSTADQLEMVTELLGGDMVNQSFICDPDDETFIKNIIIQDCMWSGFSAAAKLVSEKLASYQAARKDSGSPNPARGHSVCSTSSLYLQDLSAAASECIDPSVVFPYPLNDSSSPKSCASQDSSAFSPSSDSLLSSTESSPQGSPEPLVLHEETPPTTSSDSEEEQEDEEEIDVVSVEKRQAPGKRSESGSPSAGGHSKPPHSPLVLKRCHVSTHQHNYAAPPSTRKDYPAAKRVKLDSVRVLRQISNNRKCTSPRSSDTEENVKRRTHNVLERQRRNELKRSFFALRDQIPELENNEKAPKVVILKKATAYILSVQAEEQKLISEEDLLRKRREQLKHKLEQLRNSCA
Sequence of MYC/MAX interaction (P01106 16-454): as above
Sequence of MYC/MAX/DNA complex (P01106 368-454, one chain of several): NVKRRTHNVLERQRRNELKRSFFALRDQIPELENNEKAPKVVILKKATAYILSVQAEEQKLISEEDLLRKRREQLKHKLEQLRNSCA
Sequence of MYC (Homo sapiens, UniProt P01106, T73A) (P01106 16-454 T73A): as the sequence (P01106 16-454) above, with T58A counted along it
Sequence of GSK3β-mediated MYC pT58 (P01106 16-454): as the sequence (P01106 16-454) above
Sequence of MYC353–439 (P01106 368-454): as the sequence (P01106 368-454, one chain of several) above

## Cn1nc(C(F)(F)F)cc1-c1ccc(OCc2ccc(Cl)cc2)c(-c2cc(C(F)(F)F)cc(C(F)(F)F)c2)c1O [Compound 361, 6-((4-chlorobenzyl)oxy)-3-(1-methyl-3-(trifluoromethyl)-1H-pyrazol-5-yl)-3’,5’-bis(trifluoromethyl)-[1,1’-biphenyl]-2-ol]
[1]
  histopathological analysis of major organs: suppression of the splenic white pulp and hepatocyte hypertrophy
[2]
  phosphorylation of β-Catenin at S33/37/T41: did not affect
[2]; 6 μM, PC3 cells
  MYC T58 and S62 phosphorylation: selectively increased T58 but not S62 phosphorylation
[2]; PC3 cells
  regulatory GSK3β S9 phosphorylation: did not affect
[2]; multiple cell lines expressing MYC and MYCN
  MYC, MYCN and MAX protein levels: reduction in MYC and MYCN, but not MAX, protein levels
[3]
  degradation of MYCT58A mutant: not readily degraded
[4]
  effect on cell viability: little effect
[5]
  IC50s, cell viability: low micromolar
[6]
  E-box-luciferase versus CMV-luciferase activity in vitro: selectively inhibited E-box-luciferase but not CMV-luciferase activity
[7]
  pT58 levels in in vitro kinase assay: significantly increased pT58 levels
[8]; MYCT58A-expressing PC3 cells
  MYCT58A/MAX interactions (PLA): disrupted
[8]; PC3 cells, 1 hr
  MYC/MAX interaction by co-IP and PLA: disruption of the MYC/MAX interaction
[9]; ip
  Cmax: 27200 ng/mL and 46 µM
  concentration at 24 hr: 12700 ng/mL and 21 µM
  half-life: 44 h
[9]; po
  Cmax: 13900 ng/mL and 23 µM
  concentration at 24 hr: 9 µM and 5280 ng/mL
  half-life: 20 h
[10]; 6 μM, MYCT58A-expressing PC3 cells
  interaction with MYCT58A by CETSA: can interact
[10]; PC3 cells, 30 min, 361 4–10 μM, G5 15–60 μM, 360 6 μM
  thermal stability of MYC protein (CETSA): significant thermal destabilization
[11]
  sensitivity of Myc knockout versus wild-type fibroblasts: more resistant
[12]
  Kd: 3.2 µM
[13]; EMSA
  disruption of MYC/MAX/DNA complex formation: impaired
[13]; EMSA and cell viability assays
  activity in vitro: active
[14]
  phosphatase inhibition screening panel result: negative
[15]
  kinome screen result: negative
[16]
  MYC mRNA levels: not altered
[16]; 6 μM, 24 hr, MYCT58A-expressing cells
  expression of MYC target genes CDC25A and MYB: potently suppressed
[16]; 6 μM, 24 hr, RNA-seq
  MYC target gene expression (GSEA, six gene sets): significantly down regulated in all gene sets
